Data taken from ChEMBL document CHEMBL4052759, “Discovery of DS79182026: A potent orally active hepcidin production inhibitor” (Bioorg Med Chem Lett, 2017).
Each block holds one molecule with its values, some of them ahead of it.

What was measured:
[1] = biological target: Insulin receptor (Homo sapiens) (UniProt P06213); experiment: Inhibition of INSR (unknown origin) at 0.078 uM relative to control
[2] = Clearance in C57BL/6J mouse at 30 mg/kg, iv by LC-MS/MS analysis; assay type: ADME, organism-based; conditions: in vivo
In short: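 C57BL/6J mice got a single 30 mg/kg intravenous dose as a solution in 92 mM SBE7-β-CyD. The value is the average of two animals.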

[3] = biological target: Casein kinase I isoform delta (Homo sapiens) (UniProt P48730); experiment: Inhibition of CK1-delta (unknown origin) at 0.078 uM relative to control
[4] = biological target: Fibroblast growth factor receptor 1 (Homo sapiens) (UniProt P11362); experiment: Inhibition of FGFR1 (unknown origin) at 0.078 uM relative to control
[5] = biological target: Vascular endothelial growth factor receptor 2 (Homo sapiens) (UniProt P35968); experiment: Inhibition of KDR (unknown origin) at 0.078 uM relative to control
[6] = biological target: Proto-oncogene tyrosine-protein kinase Src (Homo sapiens) (UniProt P12931); experiment: Inhibition of SRC (unknown origin) at 0.078 uM relative to control
[7] = biological target: Mitogen-activated protein kinase kinase kinase 7 (Homo sapiens) (UniProt O43318); experiment: Inhibition of c-TAK1 (unknown origin) at 0.078 uM relative to control
[8] = biological target: Calcium/calmodulin-dependent protein kinase type 1D (Homo sapiens) (UniProt Q8IU85); experiment: Inhibition of CamK1d (unknown origin) at 0.49 uM relative to control
[9] = biological target: Death-associated protein kinase 1 (Homo sapiens) (UniProt P53355); experiment: Inhibition of DAPK1 (unknown origin) at 0.49 uM relative to control
[10] = biological target: Mitogen-activated protein kinase kinase kinase kinase 2 (Homo sapiens) (UniProt Q12851); experiment: Inhibition of GCK (unknown origin) at 0.49 uM relative to control
[11] = biological target: Calcium/calmodulin-dependent protein kinase type II subunit beta (Homo sapiens) (UniProt Q13554); experiment: Inhibition of CAMK2 (unknown origin) at 0.49 uM relative to control
[12] = test system: Mitogen-activated protein kinase 14 (Homo sapiens), Q16539 [T106M]; experiment: Inhibition of SAPK2a T106M mutant (unknown origin) at 0.49 uM relative to control
[13] = biological target: Protein kinase C beta type (Homo sapiens) (UniProt P05771); experiment: Inhibition of PKC-beta2 (unknown origin) at 0.49 uM relative to control
[14] = biological target: MAP kinase-activated protein kinase 3 (Homo sapiens) (UniProt Q16644); experiment: Inhibition of MAPKAPK3 (unknown origin) at 0.49 uM relative to control
[15] = biological target: Leukocyte tyrosine kinase receptor (Homo sapiens) (UniProt P29376); experiment: Inhibition of LTK (unknown origin) at 0.49 uM relative to control
[16] = biological target: RAC-alpha serine/threonine-protein kinase (Homo sapiens) (UniProt P31749); experiment: Inhibition of AKT1 (unknown origin) at 0.49 uM relative to control
[17] = biological target: ALK tyrosine kinase receptor (Homo sapiens) (UniProt Q9UM73); experiment: Inhibition of ALK (unknown origin) at 0.49 uM relative to control
[18] = biological target: Vascular endothelial growth factor receptor 1 (Homo sapiens) (UniProt P17948); experiment: Inhibition of FLT1 (unknown origin) at 0.49 uM relative to control
[19] = biological target: Proto-oncogene tyrosine-protein kinase receptor Ret (Homo sapiens) (UniProt P07949); experiment: Inhibition of RET (unknown origin) at 0.49 uM relative to control
[20] = biological target: Tyrosine-protein kinase Fyn (Homo sapiens) (UniProt P06241); experiment: Inhibition of FYN (unknown origin) at 0.49 uM relative to control
[21] = biological target: Dual specificity protein kinase CLK2 (Homo sapiens) (UniProt P49760); experiment: Inhibition of CLK2 (unknown origin) at 0.49 uM relative to control
[22] = biological target: Mitogen-activated protein kinase kinase kinase kinase 4 (Homo sapiens) (UniProt O95819); experiment: Inhibition of HGK (unknown origin) at 0.45 uM relative to control
[23] = biological target: SRSF protein kinase 2 (Homo sapiens) (UniProt P78362); experiment: Inhibition of SRPK2 (unknown origin) at 0.45 uM relative to control
[24] = biological target: NUAK family SNF1-like kinase 1 (Homo sapiens) (UniProt O60285); experiment: Inhibition of NuaK1 (unknown origin) at 0.45 uM relative to control
[25] = biological target: Serine/threonine-protein kinase Nek6 (Homo sapiens) (UniProt Q9HC98); experiment: Inhibition of NEK6 (unknown origin) at 0.45 uM relative to control
[26] = biological target: Cyclin-dependent kinase 1/cyclin B1 (Homo sapiens) (UniProt P06493+P14635); experiment: Inhibition of CDK1/Cycline B1 (unknown origin) at 0.45 uM relative to control; assay type: protein-complex assay
[27] = biological target: Receptor-type tyrosine-protein kinase FLT3 (Homo sapiens) (UniProt P36888); experiment: Inhibition of FLT3 (unknown origin) at 0.45 uM relative to control
[28] = biological target: Glycogen synthase kinase-3 alpha (Homo sapiens) (UniProt P49840); experiment: Inhibition of GSK3-alpha (unknown origin) at 0.45 uM relative to control
[29] = biological target: NT-3 growth factor receptor (Homo sapiens) (UniProt Q16288); experiment: Inhibition of TRKC (unknown origin) at 0.45 uM relative to control
[30] = biological target: Serine/threonine-protein kinase BRSK1 (Homo sapiens) (UniProt Q8TDC3); experiment: Inhibition of BRSK1 (unknown origin) at 0.45 uM relative to control
[31] = biological target: Serine/threonine-protein kinase Sgk3 (Homo sapiens) (UniProt Q96BR1); experiment: Inhibition of SGK3 (unknown origin) at 0.45 uM relative to control
[32] = biological target: Aurora kinase B (Homo sapiens) (UniProt Q96GD4); experiment: Inhibition of AurB (unknown origin) at 0.45 uM relative to control
[33] = biological target: MAP kinase-interacting serine/threonine-protein kinase 1 (Homo sapiens) (UniProt Q9BUB5); experiment: Inhibition of MNK1 (unknown origin) at 0.45 uM relative to control
[34] = biological target: Discoidin domain-containing receptor 2 (Homo sapiens) (UniProt Q16832); experiment: Inhibition of DDR2 (unknown origin) at 0.45 uM relative to control
[35] = biological target: Dual specificity tyrosine-phosphorylation-regulated kinase 1B (Homo sapiens) (UniProt Q9Y463); experiment: Inhibition of DYRK1B (unknown origin) at 0.45 uM relative to control
[36] = test system: Platelet-derived growth factor receptor alpha (Homo sapiens), P16234 [V561D]; experiment: Inhibition of PDGFRA V561D mutant (unknown origin) at 0.45 uM relative to control
[37] = test system: Fibroblast growth factor receptor 4 (Homo sapiens), P22455 [V550L]; experiment: Inhibition of FGFR4 V550L mutant (unknown origin) at 0.45 uM relative to control

inhibition [1]: 1.7%
clearance [2]: 14.5 mL/min/kg
inhibition [3]: 10.7%
inhibition [4]: -2.7%
inhibition [5]: 17.3%
inhibition [6]: 2.3%
inhibition [7]: -3.3%
Structure (SMILES): COC(=O)Nc1noc2cc(-c3c(-c4ccccn4)n[nH]c3C)ccc12

inhibition [8]: -4.3%
inhibition [10]: 11.3%
inhibition [11]: -7%
inhibition [12]: -0.3%
inhibition [13]: 5.3%
inhibition [14]: -7.3%
inhibition [15]: -3.3%
inhibition [16]: 2.3%
inhibition [17]: 0.3%
inhibition [18]: -2.3%
inhibition [19]: 15%
inhibition [20]: 2.7%
inhibition [21]: -0.7%
Structure (SMILES): Cc1[nH]nc(C2CC2)c1-c1ccc2c(NC(=O)C3CC3)noc2c1
inhibition [9]: -2.7%

inhibition [22]: 73.3%
inhibition [23]: 0.3%
inhibition [24]: 13%
inhibition [25]: 3.3%
inhibition [26]: 1.3%
inhibition [27]: 96.7%
inhibition [28]: -1%
inhibition [29]: 95%
inhibition [30]: 14%
inhibition [31]: 3.3%
inhibition [32]: 11%
inhibition [33]: 6.7%
inhibition [34]: 66%
inhibition [35]: 19.7%
inhibition [36]: 30%
inhibition [37]: 2.7%
Structure (SMILES): Cc1n[nH]c(C)c1-c1ccc2c(NC(=O)c3ccc(N4CCN(C)CC4)cc3)n[nH]c2c1
